Screens from PubChem.
Runt-SMMHC FRET: inhibitors of human RUNX1 Runt domain binding to CBFb-SMMHC; Q01196+Q13951; Cerulean-Runt/Venus-CBFb-SMMHC FRET ratio 530/480, 1 h; inhibition, % at 20 µM; actives 0.74% (n = 220,000); AID 1434;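 active means mean inhibition across duplicate retests at 20 µM reaching about 50%, limit read from the data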;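 further: inhibitors lower the FRET ratio by blocking Runt binding to CBFb-SMMHC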
Wee1 stabilizer: blocks degradation of human Wee1 kinase. P30291. HeLa Luc-Wee1K328M stability, luciferase luminescence; 100% = proteasome inhibitor MG132 effect. actives 1.2% (n = 220,000). AID 1321. reporter increase, % at 5 µM;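 active means activation above the mean of all tested compounds plus 3 SD, set per screening run, cut at about 8.8% in these data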;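 further: cells exposed to compound for 20 h before luminescence read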
Target sequence (P30291 whole entry K328M): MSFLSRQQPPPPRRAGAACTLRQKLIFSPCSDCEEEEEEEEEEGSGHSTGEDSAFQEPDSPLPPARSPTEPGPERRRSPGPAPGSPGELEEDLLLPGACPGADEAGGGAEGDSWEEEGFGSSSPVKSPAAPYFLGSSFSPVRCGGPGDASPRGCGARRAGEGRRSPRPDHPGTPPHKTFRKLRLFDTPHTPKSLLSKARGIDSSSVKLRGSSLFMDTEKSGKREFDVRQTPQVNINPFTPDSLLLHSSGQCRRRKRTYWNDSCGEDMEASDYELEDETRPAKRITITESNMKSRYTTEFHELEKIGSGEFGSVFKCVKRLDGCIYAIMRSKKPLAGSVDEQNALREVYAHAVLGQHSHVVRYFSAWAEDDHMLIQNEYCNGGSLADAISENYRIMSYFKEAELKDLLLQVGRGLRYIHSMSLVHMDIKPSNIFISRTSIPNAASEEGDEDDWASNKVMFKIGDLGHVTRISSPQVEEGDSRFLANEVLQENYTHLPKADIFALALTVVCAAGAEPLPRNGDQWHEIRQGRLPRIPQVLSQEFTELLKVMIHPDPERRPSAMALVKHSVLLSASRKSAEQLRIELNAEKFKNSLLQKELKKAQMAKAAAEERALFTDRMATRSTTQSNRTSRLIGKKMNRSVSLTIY
Runt-CBFb FRET: Runt domain-CBFb interaction inhibition | Q01196+Q13951 | Cerulean-Runt/Venus-CBFb FRET ratio 530/480, 1 h | inhibition, % at 20 µM | actives 0.46% (n = 220,000);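 active means inhibition over about 50% at 20 µM in the single-dose screen, limit read from the data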
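Assay system: Cerulean-tagged RUNX1 Runt domain (FRET donor) fusion protein / Amount: 100 nM each of Venus-CBFb and Cerulean-Runt domain / Medium: Tris buffer pH 7.5 with salts and BSA / Also added: Venus-CBFb 100 nM / Schedule: 1 h complex formation plus 1 h compound treatment, room temperature / Signal: FRET fluorescence / Read-out: loss of energy transfer signal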
KLK7 zymogen act: activates the human kallikrein-7 zymogen; activation, % at 7 µM; P49862; purified proKLK7, EDANS-DABCYL substrate fluorescence; 100% is mature enzyme control, 0% vehicle; actives 0.9% (n = 370,000); AID 652039;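 active means activation above the mean of all tested compounds plus 3 SD, computed per campaign excluding outliers beyond control limits, cut at about 13% in these data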
RanGTP-Impb inh: inhibitors of RanGTP-importin-beta interaction, primary screen, biochemical, FRET, CFP-Ran, YFP-importin-beta, homogeneous. cell-free CFP-Ran/YFP-importin-beta FRET ratio. inhibition, % (no concentration beside the values). actives 1.1% (n = 300,000). AID 2216;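 active means more than half of the replicate wells show a fall in the fluorescence ratio signal beyond about 16%, limit read from the data, passing the limit was not always enough; inconclusive means exactly half of the replicate wells pass the set limit; inactive means fewer than half of replicates pass the limit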
AI-2 QS modul: modulators of Vibrio harveyi AI-2 quorum sensing system; actives 0.4% (n = 300,000); activity change, % at 7.5 µM; Vibrio harveyi JMH597 AI-2 luminescence/OD600 ratio, 9 h; stronger effect = lower value; strain lacks LuxN and CqsS sensors; 0 = neutral-control median; in the data active means activity change below about -75%, passing the limit was not always enough; inconclusive means no clear call, values can overlap the other calls;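 further: luminescence divided by OD600 gain over 9 h not by final OD600 alone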
JMH597 growth rt: retest: blocks Vibrio harveyi JMH597 growth; shares compounds with AI-2 QS modul; OD600 absorbance, 9 h; lacks LuxN and CqsS sensors; growth inhibition, % at 7.5 µM; actives 1% (n = 750); AID 2726;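 active means every replicate shows growth inhibition above 50%; inconclusive means at least half, but not all, replicates pass that cutoff; inactive means fewer than half of replicates pass it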
BB721 lum counter: retest counter-screen: BB721 constitutive quorum sensing luminescence decrease. AID 2727. shares compounds with AI-2 QS modul. actives 95% (n = 750). inhibition, % at 7.5 µM. Vibrio harveyi BB721 luminescence, 9 h;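 active means inhibition above about 80% in every replicate, not just on average, limit read from the data; inconclusive means at least half of replicates past the limit, but not all; inactive means fewer than half of replicates past the limit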
BB721 growth rt: retest: inhibitors of Vibrio harveyi BB721 growth. growth inhibition, % at 7.5 µM. actives 3% (n = 750). shares compounds with AI-2 QS modul. OD600 absorbance, 9 h. AID 2728;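 active means every replicate shows growth inhibition above 50%; inconclusive means at least half but not all replicates above 50% inhibition; inactive means under half of replicates above 50% inhibition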
AI-2 QS JMH597: Vibrio harveyi AI-2 signaling luminescence modulation – JMH597 strain, confirmation | inhibition, % at 7.5 µM | Vibrio harveyi JMH597 AI-2 quorum sensing luminescence, 9 h; luxN and CqsS knockout, AI-2 only | actives 97% (n = 750) | shares compounds with AI-2 QS modul;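 active means every replicate shows more than 75% inhibition of signal versus neutral control wells; inconclusive means half to three quarters of replicates exceed 75% inhibition; inactive means fewer than half of replicates exceed 75% inhibition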
Each line names hits and unclear results; the compound was inactive in the other large screens (follow-up assays come after a bar, where shown). Compounds with a hit are over-represented: about 2.9% of the library has one in this group of screens.

Cc1cccc(NC(=O)CN2CCc3cc4c(cc3C2)OCCCO4)c1	none (no result: Runt-SMMHC FRET, Wee1 stabilizer, Runt-CBFb FRET)
CC1(C)CC(=O)N(CC(=O)N2CCN(c3cccc(C(F)(F)F)c3)CC2)c2ccccc2S1(=O)=O	none (no result: Runt-SMMHC FRET, Wee1 stabilizer, Runt-CBFb FRET, RanGTP-Impb inh, AI-2 QS modul)
COc1cc([C@H]2OC[C@H]3[C@@H]2CO[C@@H]3c2ccc(O[C@H]3O[C@H](CO)[C@@H](O)[C@H](O)[C@H]3O)c(OC)c2)ccc1O[C@@H]1O[C@H](CO)[C@@H](O)[C@H](O)[C@H]1O	none (no result: Runt-SMMHC FRET, Wee1 stabilizer, Runt-CBFb FRET, RanGTP-Impb inh, AI-2 QS modul)
Cc1ccc(C2/C(=C(/O)c3cnn(-c4ccccc4)c3C)C(=O)C(=O)N2CCCN2CCOCC2)o1 (configuration not stated)	none (no result: KLK7 zymogen act)
CC1CC(NS(=O)(=O)c2cccs2)CC(C)(C)C1 (configuration not stated)	none
c1ccc(-c2cc3c(ccc4nonc43)nn2)cc1	none
O=C(c1cc2cc(F)ccc2[nH]1)N1CCN(C(=O)c2ccco2)CC1	AI-2 QS modul -84 (no result: Runt-SMMHC FRET, Wee1 stabilizer, Runt-CBFb FRET) | JMH597 growth rt inactive | BB721 lum counter 85 | BB721 growth rt inactive | AI-2 QS JMH597 91
O=C(CSc1nnc(-c2ccc(F)cc2)o1)Nc1ccc(S(=O)(=O)N2CCCCCC2)cc1	none
O=C(Nc1ccccc1)Nc1cc(Cl)cc(Cl)c1	none
c1ccc(OCc2cc(-c3ccccc3)no2)cc1	AI-2 QS modul -96 | JMH597 growth rt inactive | BB721 lum counter 99 | BB721 growth rt inactive | AI-2 QS JMH597 100
O=C(/C=C/c1cccc(Cl)c1)NCc1ccccc1	AI-2 QS modul -89 | JMH597 growth rt inactive | BB721 lum counter 96 | BB721 growth rt inactive | AI-2 QS JMH597 97
O=C(Cc1ccc(Br)cc1)Nc1ccc(S(=O)(=O)NCC2CCCO2)cc1 (configuration not stated)	RanGTP-Impb inh inconclusive, AI-2 QS modul -96 | JMH597 growth rt inactive | BB721 lum counter 99 | BB721 growth rt inactive | AI-2 QS JMH597 99
O=C(NCc1ccccc1F)Nc1ccc([N+](=O)[O-])cc1	AI-2 QS modul inconclusive | JMH597 growth rt inactive | BB721 lum counter 91 | BB721 growth rt inactive | AI-2 QS JMH597 93
CCCc1ccc(S(=O)(=O)N(C)S(=O)(=O)c2ccc(F)cc2)cc1	AI-2 QS modul inconclusive (no result: Runt-SMMHC FRET, Wee1 stabilizer, Runt-CBFb FRET) | JMH597 growth rt inactive | BB721 lum counter inactive | BB721 growth rt inactive | AI-2 QS JMH597 99
O=C(Cn1cnc2ccccc2c1=O)Nc1ccc(S(=O)(=O)N2CCCC2)cc1	AI-2 QS modul -97 | JMH597 growth rt inactive | BB721 lum counter 100 | BB721 growth rt inactive | AI-2 QS JMH597 100
COc1cc(CNc2ncnc3c2ncn3[C@H]2CN(Cc3ccncc3)C[C@@H](CO)O2)cc(OC)c1OC	none (no result: Runt-SMMHC FRET, Wee1 stabilizer, Runt-CBFb FRET, RanGTP-Impb inh, AI-2 QS modul)
Clc1cccc(CSc2ccc(-c3cccnc3)nn2)c1	AI-2 QS modul -91 | JMH597 growth rt inactive | BB721 lum counter 97 | BB721 growth rt inactive | AI-2 QS JMH597 98
O=C(CN1C(=O)c2ccccc2C1=O)Nc1ccc(S(=O)(=O)N2CCOCC2)cc1	AI-2 QS modul -97 | JMH597 growth rt inactive | BB721 lum counter 99 | BB721 growth rt inactive | AI-2 QS JMH597 100
O=C(Cn1cnc2ccccc2c1=O)Nc1ccc(S(=O)(=O)N2CCOCC2)cc1	AI-2 QS modul -94 | JMH597 growth rt inactive | BB721 lum counter 99 | BB721 growth rt inactive | AI-2 QS JMH597 99
Cc1ccc(/C=C2/NC(=O)N(Cc3ccccc3)C2=O)o1	none
O=C(/C=C/c1ccccc1)Nc1ccc(C(=O)N2CCCCC2)cc1	none
CCOC(=O)C1(C)CCCN(C(=O)c2ccc(OC)c(OC)c2)C1 (configuration not stated)	none (no result: Runt-SMMHC FRET, Wee1 stabilizer, Runt-CBFb FRET, RanGTP-Impb inh, AI-2 QS modul)
c1ccc(SCc2cc(-c3ccccc3)no2)cc1	AI-2 QS modul -92 | JMH597 growth rt inactive | BB721 lum counter 99 | BB721 growth rt inactive | AI-2 QS JMH597 99
O=C(NCc1ccc2c(c1)OCO2)Nc1ccc2nsnc2c1	AI-2 QS modul -85 | JMH597 growth rt 79 | BB721 lum counter 97 | BB721 growth rt inactive | AI-2 QS JMH597 99
Cc1cccc(CSc2ccc(-c3ccco3)nn2)c1	none
CN1CCN(C(=O)c2cc3cc(F)ccc3[nH]2)CC1	none (no result: Runt-SMMHC FRET, Wee1 stabilizer, Runt-CBFb FRET)
CC(C)C(=O)Nc1ccc(N2CCCC2)c(Cl)c1	none
O=C(NCc1ccc(F)cc1)C1CCN(S(=O)(=O)c2cccnc2)CC1	none (no result: Runt-SMMHC FRET, Wee1 stabilizer, Runt-CBFb FRET)
Cc1cc(C)nc(NC(=O)c2c(F)c(F)c(F)c(C(=O)Nc3cc(C)cc(C)n3)c2F)c1	none (no result: Runt-SMMHC FRET, Wee1 stabilizer, Runt-CBFb FRET)
O=C(NC(NNc1ccc([N+](=O)[O-])cc1)(C(F)(F)F)C(F)(F)F)c1ccc(F)cc1	none
O=C(/C=C/c1cccc(Cl)c1)NCc1cccs1	AI-2 QS modul -83 | JMH597 growth rt inactive | BB721 lum counter 90 | BB721 growth rt inactive | AI-2 QS JMH597 91
O=C(NCc1ccc(Cl)cc1)C(=O)c1c[nH]c2ccccc12	AI-2 QS modul -89 | JMH597 growth rt inactive | BB721 lum counter 97 | BB721 growth rt inactive | AI-2 QS JMH597 98
CC(=O)Nc1ccc(S(=O)(=O)c2c(N)n(CCN3CCOCC3)c3nc4ccccc4nc23)cc1	none
Cc1ccc(S(=O)(=O)c2ccc(C)cc2)cc1	AI-2 QS modul -92 | JMH597 growth rt inactive | BB721 lum counter 98 | BB721 growth rt inactive | AI-2 QS JMH597 100
O=C(CSc1ccccc1)Nc1ccc(S(=O)(=O)NCC2CCCO2)cc1 (configuration not stated)	AI-2 QS modul -97 | JMH597 growth rt inactive | BB721 lum counter 100 | BB721 growth rt inactive | AI-2 QS JMH597 100
CC(=O)Nc1nc(SCC(=O)NCc2ccc(F)cc2)[nH]c(=O)c1NC(=O)c1cccs1	none
CCN(CC)S(=O)(=O)c1ccc(F)cc1	none
Cc1ccccc1Nc1nc(N)nc(COC(=O)c2ccco2)n1	none (no result: Runt-SMMHC FRET, Wee1 stabilizer, Runt-CBFb FRET, RanGTP-Impb inh, AI-2 QS modul)
O=C(Nc1cnn(Cc2ccc(Cl)cc2)c1)c1cnccn1	AI-2 QS modul -96 | JMH597 growth rt inactive | BB721 lum counter 99 | BB721 growth rt inactive | AI-2 QS JMH597 99
COc1ccc(CN(CC(=O)NCC2CCCO2)C(=O)CCC(=O)Nc2nccs2)cc1 (configuration not stated)	none (no result: Runt-SMMHC FRET, Wee1 stabilizer, Runt-CBFb FRET, AI-2 QS modul)
COc1ccc(NS(=O)(=O)c2cccc(NC(=O)C3=NN(c4ccccc4)C(=O)CC3)c2)cc1	none (no result: Runt-SMMHC FRET, Wee1 stabilizer, Runt-CBFb FRET)
O=C(c1ccc(COc2ccc(Cl)cc2)o1)N1CCN(Cc2ccc3c(c2)OCO3)CC1	AI-2 QS modul -97 | JMH597 growth rt 133 | BB721 lum counter 100 | BB721 growth rt 111 | AI-2 QS JMH597 100
